CHRM4 PAM – potentiates acetylcholine response at human M4 receptor; CHO-K1 hM4/Gqi5, Fluo-8 calcium fluorescence, ACh EC20; 0% = ACh EC20, 100% = maximal ACh; 0.4% of 360,000 active; activation, % at 3 µM; P08173;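 active means activation above its plate's cutoff, the mean activation of sample wells plus 3 SD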
CHRM5 agonist – agonists of human muscarinic M5 receptor (CHRM5); AID 624037; P08912; CHO-K1 hM5 cells, Fluo-8 calcium fluorescence; 0% DMSO wells, 100% maximal acetylcholine response; activation, % at 3 µM; 0.19% of 360,000 active;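 active means activation above the run's mean over test compounds plus 3 SD, cut at about 23% in these data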;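 further: signal is peak over basal fluorescence ratio across the kinetic read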
Target sequence (P08912 whole entry, looked up): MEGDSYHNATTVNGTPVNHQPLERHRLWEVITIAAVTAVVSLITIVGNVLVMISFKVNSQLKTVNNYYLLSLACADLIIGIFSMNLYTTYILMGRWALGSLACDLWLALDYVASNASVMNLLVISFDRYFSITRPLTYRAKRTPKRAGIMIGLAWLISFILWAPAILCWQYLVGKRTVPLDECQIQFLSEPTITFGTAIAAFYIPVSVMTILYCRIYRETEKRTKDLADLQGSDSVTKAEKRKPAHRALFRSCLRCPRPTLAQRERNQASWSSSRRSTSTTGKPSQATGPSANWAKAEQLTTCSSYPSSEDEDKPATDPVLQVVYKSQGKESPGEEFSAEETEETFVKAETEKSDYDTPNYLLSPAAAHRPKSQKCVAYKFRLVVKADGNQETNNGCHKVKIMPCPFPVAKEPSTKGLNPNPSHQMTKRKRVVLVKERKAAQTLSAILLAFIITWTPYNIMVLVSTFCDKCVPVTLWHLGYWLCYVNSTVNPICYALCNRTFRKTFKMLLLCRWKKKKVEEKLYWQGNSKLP
M5 antag – blocks acetylcholine activation of human M5 receptor; P08912; CHO-hM5 cells, Fluo-8 calcium fluorescence, ACh EC80; inhibition, % at 3 µM; 0.59% of 360,000 active; AID 624040;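 active means inhibition above a per-plate cutoff, the mean of that plate's test compounds plus 3 SD, cut at about 27% in these data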
M4 ag – agonists of human muscarinic M4 receptor (CHRM4) | P08173 | CHO-K1 hM4/Gqi5, Fluo-8 calcium fluorescence; vehicle 0%, full acetylcholine response 100% | activation, % at 3 µM | 0.14% of 360,000 active;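 active means activation above the run mean over all test wells plus 3 SD, cut at about 32% in these data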;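 further: peak over basal fluorescence ratio per well then scaled between controls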
CHRM4 antagonist – CHRM4 antagonism in calcium assay. inhibition, % at 3 µM. 0.73% of 360,000 active. P08173. CHO-hM4 cells, ACh EC80, Fluo-8 calcium fluorescence. AID 624125;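 active means inhibition above its plate's cutoff, the mean inhibition of sample wells plus 3 SD, cut at about 27% in these data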
M5 PAM – potentiates acetylcholine response at human M5 receptor; P08912; CHO-K1 hM5, Fluo-8 calcium, ACh EC20 PAM; 0% = ACh EC20, 100% = ACh EC100; activation, % at 3 µM; 0.3% of 360,000 active;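 active means activation above the run cutoff, the mean activation of all test compounds plus 3 SD, cut at about 18% in these data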
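Assay system: CHO-K1 hM5 cells / Incubation: Fluo-8 loading 80 min at 37 °C plus 30 min room temperature / Technique: Fluo-8 calcium dye fluorescence, kinetic read / Repeats: single replicate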
Hits are given with their value; 0 = inactive; ! = not confirmed by another sample. Compounds with a hit are over-represented: about 1.8% of the library has one in this group of screens.

SMILES	CHRM4 PAM	CHRM5 agonist	M5 antag	M4 ag	CHRM4 antagonist	M5 PAM
CC(=O)Nc1ccc(OCC(=O)c2ccc(C)cc2C)cc1	0	0	0	0	0	0
CCN(CC1CCCO1)C(=O)c1cc(COc2cc(C)c(Cl)c(C)c2)on1 (stereo unspecified)	0	0	0	0	0	0
O=C(Nc1nnc([C@@H]2C[C@H](O)[C@@H](CO)O2)s1)c1ccccc1Cl	0	0	0	0	0	0
CC(NC(=O)C1CCC(C(C)(C)C)CC1)C(c1ccccc1)N1CCOCC1 (stereo unspecified)	0	0	0	0	0	0
CC1CCN(CCc2nc3cc(NC(=O)C(C)C)ccc3n2C)CC1	0	0	69	0	58	0
Cc1nc2c(C(F)(F)F)cccc2c2c1CCS2	0	0	0	0	0	19.0
CCCn1cnc2scc(-c3ccc(C)c(C)c3)c2c1=O	0	0	0	0	0	0
Cc1ccc(-n2ncc3c(N4CCCC4)ncnc32)c(C)c1	0	0	0	0	0	0
O=C(CSc1nc(-c2ccccc2)cc(=O)[nH]1)N1CCOCC1	0	0	39.7	0	0	0
S=C(NCC1CC1)N/N=C/c1ccccc1Cl	0	0	0	0	0	0
O=C(NCc1ccccc1)C1CCCN(c2ncnc3c2nc2n3CCCCC2)C1 (stereo unspecified)	0	0	0	0	0	0
CCOc1ccc(C2C(C#N)=C(N)SC(N)=C2C#N)cc1OCC	0	0	0	0	0	0
CC(CCCN(C)C)C(Cc1ccccc1)c1ccccc1 (stereo unspecified)	0	0	31	0	29	0
COc1ccc2c(c1)Cc1sc(NC(=O)c3ccco3)nc1-2	27.3	0	0	0	0	0
CCOC(=O)c1sc(NCc2ccco2)c(-c2nc3ccccc3s2)c1N	0	0	0	0	0	0
Cc1c(O)cccc1C(=O)N[C@@H](CSc1ccccc1)[C@H](O)CN1C[C@H]2CCCC[C@H]2C[C@H]1C(=O)NC(C)(C)C	0	98!	85!	44!	0	0
COc1ccc(OC)c2[nH]c(=O)c(CCNC(=O)c3ccc(S(=O)(=O)N(C)C)cc3)cc12	27.8	0	0	0	0	0
CC(C)Cn1c(C23CC4CC(CC(C4)C2)C3)n[nH]c1=S	0	0	0	0	27	0
CCC1CCCCN1C(=O)C(=O)c1cn(CC(=O)N(CC)CC)c2ccccc12 (stereo unspecified)	0	0	0	0	0	0
Cc1oc(-c2ccc(Cl)cc2)nc1CS(=O)CC(=O)NCc1ccccc1 (stereo unspecified)	21	0	0	0	0	0
O=C(O)/C=C/c1ccc([N+](=O)[O-])o1	0	0	0	0	0	0
Cc1cc(/C=C2\SC(=S)N(Cc3ccco3)C2=O)c(C)n1-c1cccnc1	0	0	0	0	0	0
N#CC1=C(N)N=C(SCc2cccc3ccccc23)C(C(N)=O)C12CCCCC2 (stereo unspecified)	0	0	0	0	0	0
CCN(CC)CC#CCC(O)(c1ccccc1)C1CCCC1 (stereo unspecified)	0	0	95	0	95	0
C[C@@H](CN1CCC[C@H]1CN1C(N)=NC[C@@H]1Cc1ccccc1)N1C[C@@H](Cc2ccccc2)N(CCc2ccc(Cl)c(Cl)c2)C1=N	0	0	38.8	0	0	0
SMILES	CHRM4 PAM	CHRM5 agonist	M5 antag	M4 ag	CHRM4 antagonist	M5 PAM
COc1ccc(-c2n[nH]c(=S)nc2-c2ccc(OC)cc2)cc1	0	0	0	0	0	0
CN1CCN(C(=O)N2c3ccccc3C=Cc3ccccc32)CC1	0	0	98	0	71	0
CC(C)Oc1ccc(/C(O)=C2/C(=O)C(=O)N(Cc3cccnc3)C2c2ccco2)cc1 (stereo unspecified)	19	0	0	0	0	0
CCOc1ccc(OCC)c(NC(=O)CN2CCN(c3ccc(C)cc3C)CC2)c1	20	0	0	0	0	0
Cc1nc(-c2ccc(S(=O)(=O)Nc3ccc(S(N)(=O)=O)cc3)cc2)co1	14	0	0	0	0	21
CC(C)S(=O)(=O)NC(=O)C1(C)CCN1C(=O)Cc1ccccc1 (stereo unspecified)	0	0	29	0	0	0
O=C(CCn1nnc2ccccc21)N/N=C\Cc1ccccc1	0	0	0	0	0	0
CCCNC(=O)c1nnsc1S(=O)c1ccc(Cl)cc1 (stereo unspecified)	0	0	0	0	42.8	0
Fc1ccc(C2=CC(c3ccc(Br)o3)n3ncnc3N2)cc1 (stereo unspecified)	0	0	0	0	0	0
O=C(CCCCCn1c(=S)[nH]c2cc3c(cc2c1=O)OCO3)N1CCN(Cc2ccccc2)CC1	0	0	0	0	0	0
Cc1cccn2c(=O)c(/C=C(\C#N)C(N)=O)c(N3CCN(Cc4ccc5c(c4)OCO5)CC3)nc12	0	0	0	0	40	0
O=C(NC(c1ccc(-c2ccccc2)cc1)c1cnccn1)C1CCN(CCCOc2ccccc2)CC1 (stereo unspecified)	0	0	0	36	0	0
Cc1c(Br)cc(C(=O)NCc2ccco2)c(C)c1C	0	0	0	0	0	0
O=C(C(=O)N1CCN(c2ccccc2)CC1)c1cccc(Br)c1	0	0	0	0	30	0
Cc1noc(C)c1-c1ccc(C(=O)Nc2ccc(C(C)C)cc2)c2occc12	0	0	0	0	0	0
CC(=O)c1cccc2c(O)c(C3=Nc4ccccc4C3=O)[nH]c12	25	0	0	0	0	0
CCCn1cc(S(=O)(=O)c2ccc(OC)cc2)c(=O)c2cc(OCC)ccc21	0	0	0	0	0	0
O=C(CSc1nc2ccccc2o1)N1c2ccccc2Sc2ccc(C(F)(F)F)cc21	0	0	0	0	0	0
CNC(=O)N1c2ccccc2CCc2ccccc21	0	0	0	0	0	0
C/C=C\C(=O)Nc1cccc(C2=NOC3(C2)C[C@@H](C(N)=O)N(C(=O)c2ccc(Cl)cc2)C3)c1 (stereo partly specified)	0	0	0	0	0	19
O=C(NC1CCCCC1)N1CCc2ccccc2C1	0	0	0	0	0	0
COC(=O)[C@H](C)NC(=O)NC(C)CCc1ccccc1 (stereo partly specified)	20	0	0	0	0	0
Cc1ccc(C(=O)Nc2ccc(N3CCOCC3)nc2N2CCOCC2)cc1	0	0	0	0	0	0
O=C(NCCCCCCCN1CCCCCCC1)C(C1CCCCC1)C1CCCCC1	0	0	0	0	75	0

Screening data deposited in PubChem by The Scripps Research Institute Molecular Screening Center.
